This excerpt belongs to a sample that is enriched for hits.
Hsp70 act = switches on Hsp70 transcription; HeLa Hsp70 promoter luciferase reporter, luminescence; scaled: vehicle 0, proteasome-inhibitor control 100%; activation, % at 10 µM; 0.04% of 200,000 active; AID 1203;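 active means activation above the mean across all tested compounds plus 3 SD, cutoff set per campaign, cut at about 5.5% in these data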;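 further: 100% = MG132 at 30 µM as the positive control and 0% = DMSO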
L major viab = reduces viability of Leishmania major promastigotes | resazurin fluorescence viability | AID 1063 | 9% of 200,000 active | inhibition, % at 10 µM; in the data active means inhibition above about 50%;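 further: promastigotes grown with compound for 44 hours at 28 °C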
HSF1 inh = HSF1 inhibition. NIH3T3-HGL HSE-luciferase, MG132-induced, luminescence 8 h; hits give low values. activity change, negative = inhibition, % at 7.5 µM (by protocol). 0.77% of 300,000 active. AID 2098;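 active means more than half of replicate wells show activity change below -50%, luminescence cut by over half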;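 further: luciferase reports HSF-1 transcriptional activity via heat shock element; 0% = median of DMSO wells and -100% = zero luminescence signal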
T cruzi inh = T. cruzi replication inhibition; inhibition, % (test concentration not listed); 1.4% of 300,000 active; T. cruzi beta-gal in NIH3T3, luminescence, 90 h; AID 1885;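 active means mean inhibition across valid replicates above about 55%, limit read from the data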;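 further: signal also drops with host cell toxicity which is not excluded here; 0% = plate median of DMSO wells and 100% = zero luminescence signal; higher percent means less beta-gal luminescence so fewer parasites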
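Incubation – ≥90 h infection period, 3 h prior cell attachment · System – NIH/3T3 fibroblasts plus reporter T. cruzi · Doses – compound pinned at 50 nL/well, DMSO · Read-out basis – percent inhibition of parasite-derived β-gal signal · Signal – luminescent β-galactosidase signal after 60 min lysis · Also added – 5000 T. cruzi trypomastigotes/well · Medium – Low-serum DMEM with 2% FBS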
HSF1 activator = increases HSF-1 driven luciferase reporter signal; NIH3T3-HGL HSF-1 luciferase reporter, MG132, 8 h; 100% = twice DMSO control signal; activation, % at 9 µM; 1.7% of 300,000 active; AID 504408;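 active means mean replicate activation of at least 50% with a set share of replicates each reaching 50%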;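 further: 0% = median of the neutral control wells and 100% = twice that signal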
The depositor's hits bear a star; u = inconclusive; x = no result shown.

SMILES	Hsp70 act	L major viab	HSF1 inh	T cruzi inh	HSF1 activator
C(=C\c1nc(N2CCCC2)c2ccccc2n1)/c1ccccc1	0	71*	18	23	33
CCN(CC(=O)Nc1c(F)cccc1F)C(=O)C1CCN(S(=O)(=O)c2ccc(C)c(C)c2)CC1	x	x	2	-6	2
Oc1cccc2ccc[n+](CC(O)Cn3c4ccccc4c4ccccc43)c12 (configuration not stated)	0	91*	11	32	10
O=C(NC(Cc1ccccc1)C(=O)O)c1ccccc1 (configuration not stated)	0	4	-10	x	11
Cc1cc(C)c(-c2csc(NC(=O)COC(=O)c3ccc4c(c3)OCO4)n2)c(C)c1	0	5	-5	55*	9
Cc1ccc(-n2c(N)c(S(=O)(=O)c3ccccc3)c3nc4ccccc4nc32)cc1	0	57*	1	18	10
CNC(=S)N1N=C(c2ccc(Br)cc2)CC1c1ccc(OC)cc1 (configuration not stated)	0	99*	1	34	25
COc1n[nH]c(C(=O)Nc2cc(Cl)ccc2Cl)c1[N+](=O)[O-]	0	89*	12	u	14
CCN(CC(=O)Nc1ccc(OC)cc1)C(=O)c1cc(S(=O)(=O)N(C)C)ccc1N1CCCC1	x	x	-7	4	-3
CC(C#N)On1c(SC(C)C#N)nc2ccccc2c1=O (configuration not stated)	0	-2	-2	-7	13
COc1ccc(OC)c(/C=C/C(=O)Oc2ccc(C(C)=O)cc2)c1	x	x	5	-12	4
O=Cc1ccccc1-n1cncn1	0	-2	-8	-14	3
COc1ccc(-c2csc(C3=C(O)CN(C(C)C)C3=N)n2)cc1OC	0	72*	-1	-8	5
Fc1ccc(N2CCN(Cc3c[nH]c4ccccc34)CC2)cc1	x	x	0	73*	9
CC(=O)Nc1ccc(S(=O)(=O)NCCCc2ccccc2)cc1	x	x	-6	-25	-10
COc1ccc(C(=O)N/N=C/c2ccc(OC)c(OS(=O)(=O)c3ccccc3)c2)cc1	0	91*	4	18	-7
CCOC(=O)N1CCN(S(=O)(=O)c2ccc(C(=O)NNc3nc4c(C)cc(C)cc4s3)cc2)CC1	0	88*	-5	40	-2
O=C(NCCc1ccc(F)cc1)c1cccc(NC(=O)c2ccccc2)c1	x	x	28	-6	16
CCN1C(=O)C2(C(C#N)=C(N)Oc3c2c(C)nn3-c2ccccc2)c2ccccc21 (configuration not stated)	0	86*	1	4	21
Cc1c(C(O)CN2CCN(Cc3ccc4c(c3)OCO4)CC2)c2ccccc2n1C (configuration not stated)	0	100*	-2	67*	-3
CCCn1c(N)c(Sc2ccc(C)cc2)c(=O)n(CCC)c1=O	0	13	56	-8	73*
CN1CCN(CC(O)COc2ccc(C(=O)O)cc2)CC1 (configuration not stated)	x	x	-1	2	-2
COc1ccc(-n2nc3c(N4CCC(C(=O)N5CCCCCC5)CC4)nnc(C)c3c2C)cc1	x	x	7	59*	7
COc1ccc(OC)c(-c2csc(N(C)C(=O)c3ccco3)n2)c1	x	x	-4	0	16
COc1ccc(Cn2c(-c3ccc(Br)cc3)c[n+]3ccccc23)cc1	0	99*	34	70*	62*
SMILES	Hsp70 act	L major viab	HSF1 inh	T cruzi inh	HSF1 activator
N#C/C(=C\c1cccnc1)c1nc2c(s1)CCCC2	0	25	71	29	107*
COc1cc(C)c(C)cc1S(=O)(=O)N1CCCCC1c1cccnc1 (configuration not stated)	0	92*	4	42	0
Cc1cc(C)cc(C(=O)NCC(=O)OCC(=O)N2CCN(S(=O)(=O)c3ccc4ccccc4c3)CC2)c1	-1	-6	4	-5	14
CCCCCn1nnc2c(=O)oc3ccccc3c21	0	-6	-2	-7	20
Cc1ccc(O)c(C(=O)c2cnc3c(c2)c(C)nn3-c2ccccc2)c1	0	77*	-3	-20	-16
CN1CCC(N(C)C(=O)/C=C/c2cn(-c3ccccc3)nc2-c2cccs2)CC1	0	101*	2	u	8
Cc1cccn2c(=O)nc(SCC(=O)NC3CCCCC3)nc12	x	x	-7	0	4
Cc1ccc(S(=O)(=O)NCCC(=O)OCC(=O)N2CCCC2=O)cc1C	x	x	4	-20	-15
CCOc1ccc(NC(=O)CSc2ncc(-c3ccc(F)cc3)n2Cc2ccco2)cc1	x	x	5	6	7
O=C(Cn1ncc(Cl)c(Cl)c1=O)N1CCN(Cc2ccccc2)CC1	1	40	55	67*	55*
O=C(NC(=S)Nc1ccc(N2CCCCC2)cc1)c1ccco1	0	15	20	23	30
COc1ccc(CCNC(=O)CSc2nnc(Cc3cccn3C)n2C)cc1OC	0	-2	-9	-2	6
O=C(CS(=O)(=O)c1c[nH]c2ccccc12)N1CCc2ccccc21	0	4	4	-12	8
Cc1cc(C)n2nc(CNS(=O)(=O)c3ccc(CC(C)C)cc3)nc2n1	x	x	2	-6	-8
Cc1ccc(CNC(=O)C2CCN(S(=O)(=O)c3ccc4c(c3)CC(C)N4C(=O)C3CCC3)CC2)o1 (configuration not stated)	x	x	3	-7	1
Cc1ccc(C2N(c3ccccc3)C(=S)N3CCCN23)cc1 (configuration not stated)	0	10	-82*	-5	-86
CCS(=O)(=O)N1CCCC(C(=O)NCCc2ccc(OC)c(OC)c2)C1 (configuration not stated)	0	3	-5	-13	-3
O=C1[C@@H]2Cc3c([nH]c4ccccc34)C(c3cccc([N+](=O)[O-])c3)N2C(=O)CN1C1CCN(Cc2ccccc2)CC1 (some centres not stated)	x	x	14	71*	35
Cc1cccc(Nc2nnc(-c3ccc(C(=O)N4C[C@H]5C[C@H](C4)c4cccc(=O)n4C5)cc3)c3ccccc23)c1	0	-1	-6	37	-7
Cc1ccc(S(=O)(=O)N/N=C/c2c(C)nn(-c3ccccc3)c2C)cc1	0	0	-54*	9	-65
COc1ccccc1OCCCCN1CCCCC1	x	x	1	18	-3
O=C(Cn1cnc([N+](=O)[O-])n1)N/N=C/c1cc(Cl)ccc1O	0	100*	-3	27	-5
COC(=O)C1=C(C)NC(C)=C(C(=O)OCC2CCCO2)C1c1cccc(Br)c1 (configuration not stated)	x	x	15	30	4
CN(c1ccccc1)S(=O)(=O)c1cccc(NC(=O)CC(C)(C)C)c1	0	96*	-21	0	-23
Cc1nn(Cc2ccc(Cl)cc2)c(C)c1NC(=O)CSc1nc2c(c(C(F)(F)F)n1)CCc1ccccc1-2	0	11	6	60*	22
CC(C)c1ccc(Nc2nnc(SCC(=O)Nc3ncc(S(=O)(=O)c4ccc([N+](=O)[O-])cc4)s3)s2)cc1	0	-3	0	-3	3
CCOc1ccccc1N1CCN(C(=O)c2cc3c(s2)CCC3)CC1	0	68*	4	10	4
O=C(Cn1c(=O)cnc2ccccc21)N1CCN(S(=O)(=O)c2ccccc2Br)CC1	x	x	-2	-2	9
COC(=O)CCC(C)N1CCC(Oc2ccc(C(=O)N3CCCC3)cc2)CC1 (configuration not stated)	x	x	1	-18	-5

Bioassay records from PubChem BioAssay.
